Measured values as given in ChEMBL document CHEMBL1629675, “Novel inhibitor of Plasmodium histone deacetylase that cures P. berghei-infected mice” (Antimicrob Agents Chemother, 2009).
The source made the active and inactive calls. The calls are words filed in the database; no cut-off is given here.

How the values were obtained:
[1] = test system: Plasmodium falciparum; test: Inhibition of HDAC in Plasmodium falciparum 3D7 by fluorescent activity assay; assay type: organism-based
[2] = test system: Plasmodium falciparum; test: Antimalarial activity against Plasmodium falciparum 7G8 assessed as parasite growth inhibition after 48 hrs by standard growth inhibition assay; assay type: functional, organism-based
[3] = test system: Plasmodium falciparum; test: Antimalarial activity against Plasmodium falciparum HB3 assessed as parasite growth inhibition after 48 hrs by standard growth inhibition assay; assay type: functional, organism-based
[4] = test system: Plasmodium falciparum; test: Antimalarial activity against chloroquine-resistant Plasmodium falciparum FCB1 assessed as parasite growth inhibition after 48 hrs by standard growth inhibition assay; assay type: functional, organism-based, FcB1/Columbia
Procedure, shortened: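 Ring-stage cultures of P. falciparum (3D7, FCB1) in RBCs, 2% hematocrit, at 1% parasitemia, incubated 48 h at 37°C in 90% N2/5% O2/5% CO2 with compound; 0.1% Me2SO control, uninfected-RBC background. Parasitemia counted by FACS on 100,000 Sybr green-stained cells; accepted only if controls grew ≥3-fold. Growth inhibition from background-corrected ratio to control. Triplicate, repeated at least twice.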

[5] = biological target: Histone deacetylase; test: Inhibition of human HDAC in HeLa cells by fluorescent activity assay; assay type: cell-based
[6] = test system: Plasmodium falciparum; test: Antimalarial activity against sPlasmodium falciparum VS/1 assessed as parasite growth inhibition after 48 hrs by standard growth inhibition assay; assay type: functional
[7] = test system: Plasmodium falciparum; test: Antimalarial activity against Plasmodium falciparum Dd2 assessed as parasite growth inhibition after 48 hrs by standard growth inhibition assay; assay type: functional, organism-based
[8] = test system: Plasmodium falciparum; test: Antimalarial activity against chloroquine-sensitive Plasmodium falciparum 3D7 assessed as parasite growth inhibition after 48 hrs by standard growth inhibition assay; assay type: functional, organism-based
[9] = test system: Plasmodium falciparum; test: Antimalarial activity against Plasmodium falciparum FCR3 assessed as parasite growth inhibition after 48 hrs by standard growth inhibition assay; assay type: functional, FCR-3/Gambia
[10] = test system: Plasmodium berghei; test: Antimalarial activity against Plasmodium berghei infected in mouse assessed as decrease in parasites in blood at 0.5 mg/kg, ip administered as splited dose compound with drawn on day 4 measured on day 8
[11] = test system: Plasmodium berghei; test: Antimalarial activity against Plasmodium berghei infected in mouse assessed as decrease in parasites in blood at 5 mg/kg, ip administered as splited dose measured on day 4 relative to control
[12] = test system: Plasmodium falciparum; test: Antimalarial activity against Plasmodium falciparum 3D7 assessed as parasite regrowth measured after 3 days of compound withdrawal at 2.5 nM by standard growth inhibition assay; assay type: functional, organism-based
Procedure, shortened: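 Synchronized 3D7 cultures were exposed to 2.5 nM drug, continuously or over a limited interval, and then the drug was removed. Parasitemia was measured by FACS of Sybr green-stained cells every 12 h for 4 days. Growth inhibition was calculated against 0.1% Me2SO-treated controls. Representative of three experiments.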

[13] = test system: Plasmodium berghei; test: Antimalarial activity against Plasmodium berghei infected in mouse assessed as decrease in parasites in blood at 5 mg/kg, ip administered as splited dose compound with drawn on day 4 measured on day 20
[14] = test system: Plasmodium berghei; test: Antimalarial activity against Plasmodium berghei infected in mouse assessed as decrease in parasites in blood at 0.5 mg/kg, ip administered as splited dose measured on day 4 relative to control
[15] = test system: Plasmodium berghei; test: Antimalarial activity against Plasmodium berghei infected in mouse assessed as decrease in decline in hematocrit rate at 50 mg/kg, […] as splited dose compound with drawn on day 4 measured after 6 weeks; assay type: functional, organism-based; design: dose 50 mg/kg
Procedure, shortened: (§1)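 ICR mice (five per group) infected intraperitoneally with 10^6 P. berghei NK56 parasites from a donor mouse, then dosed intraperitoneally with 0, 0.05, 0.5, 5 or 50 mg/kg/day split into two doses for 4 days. Parasitemia was read from Giemsa-stained tail-blood thin smears on day 4 (1,500 cells, two microscopists), with Sybr green confirming negative slides. Parasitemia and hematocrit were taken every 4 days over 6 weeks.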

[16] = test system: Plasmodium berghei; test: Antimalarial activity against Plasmodium berghei infected in mouse assessed as decrease in decline in hematocrit rate at 0.5 mg/kg, […] as splited dose compound with drawn on day 4 measured on day 8; assay type: functional, organism-based; design: dose 0.5 mg/kg; procedure, shortened: as §1
[17] = test system: Plasmodium berghei; test: Antimalarial activity against Plasmodium berghei infected in mouse assessed as decrease in parasites in blood at 50 mg/kg, ip administered as splited dose compound with drawn on day 4 measured after 6 weeks
[18] = test system: Plasmodium berghei; test: Antimalarial activity against Plasmodium berghei infected in mouse assessed as decrease in parasites in blood at 0.05 mg/kg, ip administered as splited dose measured on day 4
[19] = test system: Plasmodium falciparum; test: Antimalarial activity against Plasmodium falciparum 3D7 schizonts assessed as parasite growth inhibition at […] nM after 14 hrs by standard growth inhibition assay; details: 3D7, 14 h
[20] = test system: Mus musculus; test: Toxicity in ICR mouse assessed as mild increase in erythroid mass after 14 days at 5 to 50 mg/kg, iv once daily; assay type: organism-based, Erythrocyte; design: dose 5-50 mg/kg, route intravenous; details: in vivo, 336 h
[21] = test system: Plasmodium berghei; test: Antimalarial activity against Plasmodium berghei infected in mouse assessed as mouse survival days at 0.5 mg/kg, […] as splited dose measured on day 4 relative to control; assay type: functional
Procedure, shortened: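 P. berghei NK56 blood from donor ICR mice (≥10% parasitemia), diluted in PBS; 10^6 parasites given ip to groups of five ICR mice. Treatment started simultaneously: ip, 0, 0.05, 0.5, 5 or 50 mg/kg/day in two daily doses for 4 days. Mice monitored up to 6 weeks or until death; survival counted from treatment start; paired Student t test.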

[22] = test system: Plasmodium falciparum; test: Antimalarial activity against Plasmodium falciparum 3D7 trophozoites assessed as parasite growth inhibition at […] nM measured at end of the experiment by standard growth inhibition assay; assay type: functional
[23] = test system: Mus musculus; test: Toxicity in ICR mouse assessed as death after 14 days at 5 to 100 mg/kg, iv once daily; assay type: organism-based; design: dose 5-100 mg/kg, route intravenous; details: in vivo, 336 h
[24] = test system: Plasmodium falciparum; test: Antimalarial activity against Plasmodium falciparum 3D7 schizonts assessed as parasite growth inhibition at […] nM measured at end of the experiment by standard growth inhibition assay; assay type: functional
[25] = test system: Mus musculus; test: Toxicity in ICR mouse assessed as severe increase in erythroid mass after 14 days at 5 to 100 mg/kg, iv once daily; assay type: organism-based, Erythrocyte; design: dose 5-100 mg/kg, route intravenous; details: in vivo, 336 h
[26] = test system: Mus musculus; test: Toxicity in ICR mouse assessed as clinical signs of distress after 5 days at 0.5 to 100 mg/kg, iv once daily; assay type: organism-based; design: dose 0.5-100 mg/kg, route intravenous; details: in vivo, 120 h
[27] = test system: Mus musculus; test: Toxicity in ICR mouse assessed as moderate increase in erythroid mass after 5 days at 0.5 to 100 mg/kg, iv once daily; assay type: organism-based, Erythrocyte; design: dose 0.5-100 mg/kg, route intravenous; details: in vivo, 120 h
[28] = test system: Plasmodium berghei; test: Antimalarial activity against Plasmodium berghei infected in iv dosed mouse assessed as decrease in parasites in blood; assay type: functional, organism-based; details: in the assay text read “ip dosed” for “iv dosed”; procedure, shortened: as §1
[29] = test system: Mus musculus; test: Toxicity in ICR mouse assessed as severe increase in erythroid mass after 5 days at 0.5 to 100 mg/kg, iv once daily; assay type: organism-based, Erythrocyte; design: dose 0.5-100 mg/kg, route intravenous; details: in vivo, 120 h
[30] = test system: Mus musculus; test: Toxicity in ICR mouse assessed as moderate increase in erythroid mass after 14 days at 5 to 50 mg/kg, iv once daily; assay type: organism-based, Erythrocyte; design: dose 5-50 mg/kg, route intravenous; details: in vivo, 336 h
[31] = test system: Plasmodium falciparum; test: Antimalarial activity against Plasmodium falciparum 3D7 rings assessed as parasite growth inhibition at […] nM after 14 hrs by standard growth inhibition assay; details: 3D7, 14 h
[32] = test system: Mus musculus; test: Toxicity in ICR mouse assessed as death after 5 days at 0.5 to 100 mg/kg, iv once daily; assay type: organism-based; design: dose 0.5-100 mg/kg, route intravenous; details: in vivo, 120 h
[33] = test system: Mus musculus; test: Toxicity in ICR mouse assessed as mild increase in erythroid mass after 5 days at 0.5 to 50 mg/kg, iv once daily; assay type: organism-based, Erythrocyte; design: dose 0.5-50 mg/kg, route intravenous; details: in vivo, 120 h
[34] = test system: Plasmodium falciparum; test: Antimalarial activity against Plasmodium falciparum 3D7 trophozoites assessed as parasite growth inhibition at […] nM after 14 hrs by standard growth inhibition assay; details: 3D7, 14 h
[35] = test system: Plasmodium falciparum; test: Antimalarial activity against Plasmodium falciparum 3D7 rings assessed as parasite growth inhibition at […] nM measured at end of the experiment by standard growth inhibition assay; assay type: functional
[36] = test system: Mus musculus; test: Toxicity in ICR mouse assessed as clinical signs of distress after 14 days at 5 to 100 mg/kg, iv once daily; assay type: organism-based; design: dose 5-100 mg/kg, route intravenous; details: in vivo, 336 h
[37] = Plasmodium falciparum, 7G8, 48 h
[38] = Plasmodium falciparum, HB3, 48 h
[39] = Plasmodium falciparum, FcB1/Columbia, 48 h
[40] = Plasmodium falciparum, VS/1, 48 h
[41] = Plasmodium falciparum, Dd2, 48 h
[42] = Plasmodium falciparum, 3D7, 48 h
[43] = Plasmodium falciparum, FCR-3/Gambia, 48 h

O=C(CCCCCCC(=O)Nc1nc(-c2ccccc2)cs1)NO
IC50 ([1]; Plasmodium falciparum, 3D7): 30 nM | IC50 [2, 37]: 8 nM | IC50 [3, 38]: 7 nM | IC50 [4, 39]: 6 nM | IC50 [5]: 6.6 nM | IC50 [6, 40]: 6 nM | IC50 [7, 41]: 6 nM | IC50 [8, 42]: 15 nM

N[C@@H](Cc1ccccc1)C(=O)Nc1ccccc1-c1ccc(NC(=O)CCCCCCC(=O)NO)cc1
IC50 ([1]; Plasmodium falciparum, 3D7): 449 nM | IC50 [2, 37]: 160 nM | IC50 [3, 38]: 180 nM | IC50 [4, 39]: 95 nM | IC50 [9, 43]: 150 nM | IC50 [6, 40]: 175 nM | IC50 [7, 41]: 170 nM | IC50 [8, 42]: 220 nM

Nc1cccc(-c2csc(NC(=O)CCCCCCC(=O)NO)n2)c1 [listing 1 of 2 here]
Activity [10]: inactive | Activity [11]: Active | Activity [12]: Active | Activity [13]: inactive | Activity [14]: Active | Activity [15]: Active | Activity [16]: Active | Activity [17]: Active | Activity [18]: inactive

O=C(CCCCCCC(=O)Nc1ccc(-c2ccccc2)cc1)NO
IC50 ([1]; Plasmodium falciparum, 3D7): 60 nM | IC50 [2, 37]: 100 nM | IC50 [3, 38]: 110 nM | IC50 [4, 39]: 80 nM | IC50 [9, 43]: 115 nM | IC50 [6, 40]: 115 nM | IC50 [7, 41]: 85 nM | IC50 [8, 42]: 129 nM

O=C(CCCCCCC(=O)NC12CC3CC(CC(C3)C1)C2)NO
IC50 ([1]; Plasmodium falciparum, 3D7): 658 nM | IC50 [2, 37]: 10000 nM | IC50 [3, 38]: 9550 nM | IC50 [4, 39]: 6550 nM | IC50 [5]: 420 nM | IC50 [9, 43]: 9580 nM | IC50 [6, 40]: 8120 nM | IC50 [8, 42]: 11000 nM

Cl.Nc1cccc(-c2csc(NC(=O)CCCCCCC(=O)NO)n2)c1
IC50 [1]: 50 nM | IC50 [2]: 10 nM | IC50 [3]: 20 nM | IC50 [4]: 15 nM | IC50 [5]: 7.6 nM | IC50 [9]: 22 nM | IC50 [6]: 23 nM | IC50 [7]: 12 nM | IC50 [8]: 30 nM

Nc1cccc(-c2csc(NC(=O)CCCCCCC(=O)NO)n2)c1 [listing 2 of 2 here]
inhibition at 0.00125 µM [19]: 25% | Activity [20]: Non-toxic | Survival [21]: 23.6 days | inhibition at 0.00125 µM [22]: 25% | IC50 [1]: 0.23 nM | Activity [23]: Non-toxic | inhibition at 0.00125 µM [24]: 20% | IC50 [2]: 0.4 nM | Activity [25]: Non-toxic | Activity [26]: Non-toxic | Activity [27]: Non-toxic | IC50 [5]: 3.9 nM | IC50 [28]: 0.5 mg/kg/day | Activity [29]: Non-toxic | Activity [30]: Non-toxic | inhibition at 0.00125 µM [31]: 15% | IC50 [6]: 1 nM | Activity [32]: Non-toxic | Activity [33]: Non-toxic | inhibition at 0.00125 µM [34]: 35% | inhibition at 0.00125 µM [35]: < 5% | Activity [36]: Non-toxic

O=C(CCCCCC(=O)Nc1cccc2cccnc12)NS
IC50 ([1]; Plasmodium falciparum, 3D7): 4560 nM | IC50 [2, 37]: 5550 nM | IC50 [3, 38]: 8990 nM | IC50 [4, 39]: 6780 nM | IC50 [5]: 44 nM | IC50 [9, 43]: 6750 nM | IC50 [6, 40]: 9910 nM | IC50 [7, 41]: 7550 nM | IC50 [8, 42]: 9750 nM
